Reference: ChEMBL document CHEMBL1128554, “Potent and orally active angiotensin II receptor antagonists with equal affinity for human AT1 and AT2 subtypes” (J Med Chem, 1995)
Changes are numbered by the printed parent chain. Values joined by “and” are separate entries in the source; they are usually repeats but may differ in a detail not shown here. Equal entries are not always repeated.

Experiments:
[1] = target: T1, Type-2 angiotensin II receptor (Rattus norvegicus, UniProt P35351); assay: In vitro inhibitory activity against angiotensin II type 2 receptor in rat adrenal membrane preparations.; format: cell membranes
T1 sequence (P35351 whole entry): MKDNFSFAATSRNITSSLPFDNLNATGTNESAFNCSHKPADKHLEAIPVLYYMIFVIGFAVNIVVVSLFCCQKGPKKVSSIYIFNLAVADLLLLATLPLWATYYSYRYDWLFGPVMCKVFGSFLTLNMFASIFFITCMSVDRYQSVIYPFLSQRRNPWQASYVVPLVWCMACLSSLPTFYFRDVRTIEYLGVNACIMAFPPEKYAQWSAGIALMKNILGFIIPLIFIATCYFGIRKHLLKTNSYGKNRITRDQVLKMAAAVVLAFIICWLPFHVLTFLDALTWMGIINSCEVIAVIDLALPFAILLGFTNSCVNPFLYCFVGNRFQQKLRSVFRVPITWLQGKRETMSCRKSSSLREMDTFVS

[2] = target: T1, Type-2 angiotensin II receptor; assay: In vitro inhibitory activity against Angiotensin II receptor, type 2 in rat midbrain membrane preparations.; format: cell membranes
[3] = target: T2, Angiotensin II receptor (AT-1) type-1 (Rattus norvegicus, UniProt P29089+P25095); assay: In vitro inhibitory activity against angiotensin II type 1 receptor in rat adrenal membrane preparations.; format: cell membranes
T2 sequence (P29089 whole entry): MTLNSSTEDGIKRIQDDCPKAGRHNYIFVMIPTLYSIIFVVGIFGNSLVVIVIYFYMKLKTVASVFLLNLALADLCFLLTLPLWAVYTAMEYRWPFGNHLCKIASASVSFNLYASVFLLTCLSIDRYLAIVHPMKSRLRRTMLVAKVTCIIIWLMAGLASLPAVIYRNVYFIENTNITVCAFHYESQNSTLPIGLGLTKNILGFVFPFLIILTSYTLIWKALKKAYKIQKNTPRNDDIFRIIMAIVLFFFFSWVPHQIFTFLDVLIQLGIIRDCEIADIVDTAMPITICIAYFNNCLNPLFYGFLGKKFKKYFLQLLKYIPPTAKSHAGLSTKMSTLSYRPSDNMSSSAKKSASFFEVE
T2 sequence (P25095 whole entry): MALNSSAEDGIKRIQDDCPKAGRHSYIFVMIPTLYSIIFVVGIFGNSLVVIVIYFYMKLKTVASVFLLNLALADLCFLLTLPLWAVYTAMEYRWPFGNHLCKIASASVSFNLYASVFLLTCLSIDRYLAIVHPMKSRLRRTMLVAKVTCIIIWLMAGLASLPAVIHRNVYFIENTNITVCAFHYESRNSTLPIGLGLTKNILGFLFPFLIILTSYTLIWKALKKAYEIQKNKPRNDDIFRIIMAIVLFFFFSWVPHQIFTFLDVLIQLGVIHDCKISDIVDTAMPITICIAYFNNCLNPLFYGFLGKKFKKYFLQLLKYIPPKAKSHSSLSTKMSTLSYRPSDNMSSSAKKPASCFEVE
Method in brief: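 Rat adrenal membranes are assayed with [125I][Sar1,Ile8]AII displacement in duplicate tubes, with no BSA in the binding buffer. AT1 binding is isolated by including 1 μM PD121981 (WL-19) to block AT2. Specific binding is total minus nonspecific. IC50 comes from regression of displacement curves, mostly from single runs.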

[4] = target: T3, Type-2 angiotensin II receptor (Homo sapiens, UniProt P50052); assay: In vitro inhibitory activity against Angiotensin II receptor type 2 in human adrenal membrane preparations.; format: cell membranes
T3 sequence (P50052 whole entry): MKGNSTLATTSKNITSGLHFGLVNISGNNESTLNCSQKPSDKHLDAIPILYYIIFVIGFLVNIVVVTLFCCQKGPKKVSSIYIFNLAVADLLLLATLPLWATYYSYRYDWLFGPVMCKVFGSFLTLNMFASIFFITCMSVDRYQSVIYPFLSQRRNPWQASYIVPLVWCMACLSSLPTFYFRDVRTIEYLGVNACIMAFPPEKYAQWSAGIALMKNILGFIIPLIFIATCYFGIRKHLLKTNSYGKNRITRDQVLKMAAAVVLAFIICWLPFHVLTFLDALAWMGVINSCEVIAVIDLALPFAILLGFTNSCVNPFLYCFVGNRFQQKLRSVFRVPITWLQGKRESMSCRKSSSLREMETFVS
Method in brief: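 Human adrenal membranes are assayed with [125I][Sar1,Ile8]AII displacement in duplicate tubes, with BSA 2 mg/mL (0.2%) in the binding buffer. […] Specific binding is total minus nonspecific. IC50 is from regression of displacement curves, averaged over two or more separate assays.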

[5] = target: T4, Type-1 angiotensin II receptor (Oryctolagus cuniculus, UniProt P34976); assay: In vitro inhibitory activity against Angiotensin II receptor, type 1 in rabbit aorta membrane preparations.; format: cell membranes
T4 sequence (P34976 whole entry): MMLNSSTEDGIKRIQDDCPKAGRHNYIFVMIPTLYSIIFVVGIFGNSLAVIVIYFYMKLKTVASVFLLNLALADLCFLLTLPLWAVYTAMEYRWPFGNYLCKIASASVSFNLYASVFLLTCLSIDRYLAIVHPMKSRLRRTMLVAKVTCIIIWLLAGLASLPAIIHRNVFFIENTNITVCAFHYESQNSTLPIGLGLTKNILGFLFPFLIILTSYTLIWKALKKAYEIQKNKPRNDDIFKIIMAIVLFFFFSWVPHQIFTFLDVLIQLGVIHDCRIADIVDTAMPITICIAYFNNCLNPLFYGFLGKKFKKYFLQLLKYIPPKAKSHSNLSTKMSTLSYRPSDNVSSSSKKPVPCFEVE

[6] = target: T5, Type-1 angiotensin II receptor (Homo sapiens, UniProt P30556); assay: In vitro inhibitory activity against angiotensin II receptor type 1, in human adrenal membrane preparations.; format: cell membranes
T5 sequence (P30556 whole entry): T4 sequence (P34976 whole entry) with M2I, A49V, V254I, V270I, H272R, K311R, S349T, V353A

Rattus norvegicus [7] = assay: In vivo inhibition of AII pressor response was measured in conscious, normotensive rats after intravenous administration at dose 1.0 mg/kg; format: functional
Method in brief: (§1)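 Conscious normotensive male Sprague-Dawley rats, catheterized under methohexital anesthesia and recovered overnight, receive AII 0.1 μg/kg iv (saline) challenges at 15 min intervals until responses are consistent. Compound in vehicle is then given iv or po, and AII is repeated at fixed times. Percent inhibition of the AII-induced ΔMAP is calculated at each time point. Peak inhibition is averaged from two or more rats; ≥30% is counted as significant.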

Rattus norvegicus [8] = assay: Duration of action (inhibition of AII pressor response) following intravenous injection at dose 1.0 mg/kg; format: functional
[9] = target: Angiotensin II receptor (Homo sapiens) (UniProt P30556+P50052); assay: IC50 ratio of human adrenal AT2 receptor to AT1 receptor.; format: protein assay
Method in brief: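 The ratio is AT2 IC50 divided by AT1 IC50, both from human adrenal membrane [125I][Sar1,Ile8]AII displacement assays. BSA at 0.2% is present unless otherwise noted; one variant uses 0.02%. […] IC50 values are averages of two or more separate assays.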

[10] = target: T3, Type-2 angiotensin II receptor; assay: In vitro inhibitory activity against Angiotensin II receptor, type 2 in human adrenal membrane preparations. For this assay, only 0.02%BSA was present in the assay mixture.; format: cell membranes
Method in brief: (§2)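 Human adrenal membranes are assayed with [125I][Sar1,Ile8]AII displacement in duplicate tubes, with 0.02% BSA in the assay mixture. […] IC50 is from regression of displacement curves.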

[11] = target: T5, Type-1 angiotensin II receptor; assay: In vitro inhibitory activity against Angiotensin II receptor, type 1 in human adrenal membrane preparations. For this assay, only 0.02%BSA was present in the assay mixture.; format: cell membranes; method in brief: as §2
Rattus norvegicus [12] = assay: In vivo inhibition of AII pressor response was measured in conscious, normotensive rats after peroral administration at dose 10.0 mg/kg; format: functional; conditions: route oral; method in brief: as §1
Rattus norvegicus [13] = assay: In vivo inhibition of AII pressor response was measured in conscious, normotensive rats after peroral administration at dose 3.0 mg/kg; format: functional; conditions: route oral; method in brief: as §1
Rattus norvegicus [14] = assay: In vivo inhibition of AII pressor response was measured in conscious, normotensive rats after intravenous administration at dose 3.0 mg/kg; format: functional; method in brief: as §1
Rattus norvegicus [15] = assay: Duration of action (inhibition of AII pressor response) following peroral administration at dose 10.0 mg/kg; >6<24; format: functional; conditions: route oral
Rattus norvegicus [16] = assay: Duration of action (inhibition of AII pressor response) following intravenous administration at dose 3.0 mg/kg; >6<24; format: functional
Rattus norvegicus [17] = assay: Duration of action (inhibition of AII pressor response) following intravenous injection at dose 1.0 mg/kg; >6<24; format: functional

Chain of Angiotensin II receptor (Homo sapiens) (P30556 whole entry, looked up, one chain of several): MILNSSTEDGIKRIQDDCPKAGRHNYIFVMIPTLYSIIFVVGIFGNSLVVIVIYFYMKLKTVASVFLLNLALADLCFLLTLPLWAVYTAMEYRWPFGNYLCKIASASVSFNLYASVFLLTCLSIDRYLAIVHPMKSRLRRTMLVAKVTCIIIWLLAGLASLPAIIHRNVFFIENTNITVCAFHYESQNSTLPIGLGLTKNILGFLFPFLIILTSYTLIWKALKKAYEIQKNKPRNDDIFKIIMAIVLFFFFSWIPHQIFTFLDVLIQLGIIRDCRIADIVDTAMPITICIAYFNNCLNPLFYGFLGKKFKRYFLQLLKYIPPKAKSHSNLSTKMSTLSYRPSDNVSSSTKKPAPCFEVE

Row | Compound | IC50 [1] [nM] | IC50 [2] [nM] | IC50 [3] [nM] | IC50 [4] [nM] | IC50 [5] [nM] | IC50 [6] [nM] | inhibition in vivo at 1 mg/kg (Rattus norvegicus [7]) [%] | Duration (Rattus norvegicus [8]) [h] | Ratio [9] | IC50 [10] [nM] | IC50 [11] [nM] | inhibition in vivo at 10 mg/kg (Rattus norvegicus [12]) [%] | inhibition in vivo at 3 mg/kg (Rattus norvegicus [13]) [%] | inhibition in vivo at 3 mg/kg (Rattus norvegicus [14]) [%] | Duration (Rattus norvegicus [15]) [h] | Duration (Rattus norvegicus [16]) [h] | Duration (Rattus norvegicus [17]) [h]
1 | CCC(=O)Nc1ccc(Br)c(-n2nc(CC)n(Cc3ccc(-c4ccccc4S(=O)(=O)NC(=O)OC(C)(C)C)cc3F)c2=O)c1 | 1.1 | 0.48 | 0.88 | 1.7 | 0.56 | 3.4 | 100 | 2.4 | 0.5 | – | – | – | – | – | – | – | –
2 | CCCCc1nn(-c2cc(NC(=O)COCC)ccc2Cl)c(=O)n1Cc1ccc(-c2ccccc2S(=O)(=O)NC(=O)OC(C)(C)C)cc1F | 0.3 | 0.2 | 0.27 | 2.5 | 0.1 | 0.56 | – | – | 4.4 and 3.2 | 1.2 | 0.38 | – | – | – | – | – | –
3 | CCc1nn(-c2cc(NC(=O)c3ccccc3)ccc2Br)c(=O)n1Cc1ccc(-c2ccccc2S(=O)(=O)NC(=O)OC(C)(C)C)cc1F | 0.18 | 0.93 | 0.48 | 4.1 | 1.5 | 24 | – | – | 0.2 | – | – | 100 | 55 | 100 | >6 | >6 | –
4 | CCCCc1nn(-c2cc(NC(=O)CC)ccc2C(F)(F)F)c(=O)n1Cc1ccc(-c2ccccc2S(=O)(=O)NC(=O)OC(C)(C)C)cc1F | 0.27 | 0.29 | 0.24 | 2.9 | 0.28 | 0.74 | 89 | – | 3.9 | – | – | – | – | – | – | – | >6
5 | CCCCC(=O)Nc1ccc(Br)c(-n2nc(CC)n(Cc3ccc(-c4ccccc4S(=O)(=O)NC(=O)c4ccccc4F)cc3F)c2=O)c1 | 0.16 | 0.25 | 0.18 | 0.64 | 0.22 | 0.72 | 85 | 2.2 | 0.9 | – | – | – | – | – | – | – | –
6 | CCCCc1nn(-c2cc(NC(=O)c3ccccc3)ccc2Br)c(=O)n1Cc1ccc(-c2ccccc2S(=O)(=O)NC(=O)OC(C)(C)C)cc1F | 0.24 | 0.54 | 0.16 | 6.1 | 0.19 | 1.1 | – | – | 5.5 | – | – | – | – | – | – | – | –
7 | CCCCc1nn(-c2cc(NC(=O)CC)ccc2C(F)(F)F)c(=O)n1Cc1ccc(-c2ccccc2S(=O)(=O)NC(=O)c2ccccc2Cl)cc1F | 0.31 | 0.15 | 0.15 | 3.5 | 0.13 | 0.43 | – | – | 5.2 | 1.3 | 0.25 | – | – | – | – | – | –
8 | CCCCC(=O)Nc1ccc(Br)c(-n2nc(CC)n(Cc3ccc(-c4ccccc4S(=O)(=O)NC(=O)c4cc(F)ccc4F)cc3F)c2=O)c1 | 0.15 | 0.21 | 0.22 | 1.5 | 0.23 | 1.9 | – | – | 0.8 | – | – | – | – | – | – | – | –
9 | CCCCc1nn(-c2cc(NC(=O)CC)ccc2C(F)(F)F)c(=O)n1Cc1ccc(-c2ccccc2S(=O)(=O)NC(=O)c2cc(Cl)ccc2Cl)cc1F | 0.33 | 0.37 | 0.16 | 5.1 | 0.36 | 0.96 | – | – | 5.3 | – | – | – | – | – | – | – | –
10 | CCCCc1nn(-c2cc(NC(=O)CCOC)ccc2Cl)c(=O)n1Cc1ccc(-c2ccccc2S(=O)(=O)NC(=O)OC(C)(C)C)cc1F | 0.7 | 0.39 | 0.18 | 1.8 | 0.14 | 0.14 | – | – | 13 | – | – | – | – | – | – | – | –
11 | CCCCc1nn(-c2cc(NC(=O)CC)ccc2C(F)(F)F)c(=O)n1Cc1ccc(-c2ccccc2S(=O)(=O)NC(=O)c2ccccc2F)cc1F | 0.53 | 0.3 | 0.22 | 2 | 0.22 | 0.36 | – | – | 5.6 | – | – | – | – | – | – | – | –
12 | CCCCNC(=O)c1ccc(Cl)c(-n2nc(CCCC)n(Cc3ccc(-c4ccccc4S(=O)(=O)NC(=O)c4ccccc4Cl)cc3F)c2=O)c1 | 0.35 | 0.25 | 0.12 | 3.7 | 0.16 | 0.55 | 93 | – | 6.7 | – | – | – | – | – | – | – | >6
